≈ marks a conversion by molar mass, not a printed value. Calls of active or inactive are those of the source. No cut-off for these calls is given here.
What was measured:
[1] = test system: A549; experiment: Antiproliferative activity against human A549 cells assessed as reduction in cell viability incubated for 72 hrs by SRB assay; assay type: functional; conditions: A549, 72 h
How it was run: (§1)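 Sulforhodamine B assay across a human tumor cell line panel, with CA-4 run in parallel as positive control. GI50 is the concentration giving 50% growth inhibition, read from dose–response curves. Values are mean ± SD of at least three independent experiments.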

[2] = test system: MDA-MB-231; experiment: Antiproliferative activity against human MDA-MB-231 cells assessed as reduction in cell viability incubated for 72 hrs by SRB assay; assay type: functional; conditions: MDA-MB-231, 72 h; how it was run: as §1
[3] = test system: KB; experiment: Antiproliferative activity against human KB cells assessed as reduction in cell viability incubated for 72 hrs by SRB assay; assay type: functional; how it was run: as §1
[4] = Antiproliferative activity against human KBVIN cells assessed as reduction in cell viability incubated for 72 hrs by SRB assay; assay type: functional; how it was run: as §1
[5] = test system: MCF7; experiment: Antiproliferative activity against human MCF7 cells assessed as reduction in cell viability incubated for 72 hrs by SRB assay; assay type: functional; conditions: MCF7, 72 h; how it was run: as §1
[6] = test system: MDA-MB-231; experiment: Cell cycle arrest in human MDA-MB-231 cells assessed as increase in accumulation of G2/M phase at 3 times of antiproliferative IC50 incubated for 24 hrs by propidium iodide based flow cytometry; assay type: functional
How it was run: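 Cells were fixed in EtOH, stained with propidium iodide in the presence of RNase, and analysed by flow cytometry. Cell count was plotted against linear PI fluorescence.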

[7] = test system: MDA-MB-231; experiment: Inhibition of tubulin polymerization in human MDA-MB-231 cells at 3 times of antiproliferative IC50 incubated for 24 hrs by DAPI staining based confocal fluorescence microscopy; assay type: functional, cell-based
How it was run: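 Cells were fixed in 4% PFA/PBS, immunostained for α-tubulin and counterstained with DAPI. Microtubule networks were imaged by confocal fluorescence microscopy as projections of 15–20 confocal images.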

[8] = Solubility of compound at pH 7.4 incubated for 4 hrs by HPLC-UV analysis; assay type: physicochemical; conditions: buffer
[9] = Lipophilicity, logP of compound incubated for 24 hrs with stirrer and measured after overnight by HPLC-UV analysis; assay type: physicochemical
[10] = Potency index, ratio of GI50 of paclitaxel to GI50 of compound for antiproliferative activity against human KBVIN cells assessed as reduction in cell viability incubated for 72 hrs by SRB assay; assay type: functional

| SMILES | GI50 [1] [nM] | GI50 [2] [nM] | GI50 [3] [nM] | GI50 [5] [nM] | solubility at 4 h [8] [µg/mL] | logP at 24 h [9] | GI50 [4] [nM] | Activity [6] | inhibition [7] | RatioGI50 [10] |
| --- | --- | --- | --- | --- | --- | --- | --- | --- | --- | --- |
| CNc1nc(N2CC(=O)Nc3cc(OC)ccc32)c2cc(OC)c(OC)cc2n1 | 54 | 74 | 51 | 84 | – | – | 506 | Active | – | – |
| COc1ccc(/C=C\c2cc(OC)c(OC)c(OC)c2)cc1O [COMBRETASTATIN A4] | 5.5 | 8.2 | 3.6 | 84 | – | – | 3.8 | Active | Active | – |
| COc1ccc2c(c1)NC(=O)CN2c1nc(OC)nc2cc(OC)c(OC)cc12 | 544 | 760 | 506 | 968 | – | – | 919 | Active | – | – |
| CC(=O)O[C@H]1C(=O)[C@@]2(C)[C@H]([C@H](OC(=O)c3ccccc3)[C@]3(O)C[C@H](OC(=O)[C@H](O)[C@@H](NC(=O)c4ccccc4)c4ccccc4)C(C)=C1C3(C)C)[C@]1(OC(C)=O)CO[C@@H]1C[C@@H]2O [PACLITAXEL] | 2.4 | 5.2 | 4.1 | 8.3 | – | – | 1960 | – | – | – |
| COc1ccc2c(c1)NC(=O)CN2c1nc(NCCCO)nc2cc(OC)c(OC)cc12 | 997 | 820 | 516 | 950 | – | – | > 10000 | – | – | – |
| COc1ccc2c(c1)NC(=O)CN2c1nccc2c1NC=CN2 | > 40000 | > 40000 | > 40000 | > 40000 | – | – | > 40000 | – | – | – |
| COc1ccc2c(c1)NC(=O)CN2c1nc(Cl)nc2cc(OC)c(OC)cc12 | 50 | 76 | 45 | 82 | – | – | 65 | Active | – | – |

Further lines, with some results ahead:

| GI50 [1] [nM] | GI50 [2] [nM] | GI50 [3] [nM] | GI50 [5] [nM] | solubility at 4 h [8] [µg/mL] | logP at 24 h [9] | SMILES | GI50 [4] [nM] | Activity [6] | inhibition [7] | RatioGI50 [10] |
| --- | --- | --- | --- | --- | --- | --- | --- | --- | --- | --- |
| > 10000 | > 10000 | > 10000 | > 10000 | – | – | COc1ccc2c(c1)NC(=O)CCCCN2c1nc(C)nc2ccccc12 | > 10000 | – | – | – |
| > 2000 | > 2000 | > 2000 | > 2000 | – | – | COc1ccc2c(c1)C(=O)NCCN2c1nc(C)nc2ccccc12 | > 2000 | – | – | – |
| 617 | 915 | 777 | 908 | – | – | COc1ccc2c(c1)NC(=O)CN2c1nccc2nccnc12 | 638 | – | – | – |
| 5.4 | 8 | 4.6 | – | 10.9 (≈ 34.1 µM) | 2.96 | COc1ccc2c(c1)NC(=O)CN2c1cc(C)nc2ccccc12 | 4.8 | Active | Active | 340 |
| 566 | 2290 | 480 | 1200 | – | – | COc1ccc2c(c1)NC(=O)CN2c1ncnc2ncccc12 | 650 | Active | – | – |
| 838 | 95 | 725 | 933 | – | – | COc1ccc2c(c1)NC(=O)CCN2c1nc(C)nc2ccccc12 | 696 | Active | – | – |
| 5.5 | 9.6 | 5 | 9.4 | – | – | COc1ccc2c(c1)NC(=O)CN2c1ncnc2ccc(Br)cc12 | 5 | Active | – | 340 |
| 5900 | 9700 | 5700 | 10500 | – | – | COc1ccc2c(c1)NC(=O)CCCN2c1nc(C)nc2ccccc12 | 5560 | – | – | – |
| 5.3 | 7.7 | 5.6 | 8.4 | – | – | COc1ccc2c(c1)NC(=O)CN2c1nc(Cl)nc2cccnc12 | 5.7 | Active | – | 340 |

— ChEMBL document CHEMBL4334543, “Scaffold Hopping-Driven Optimization of 4-(Quinazolin-4-yl)-3,4-dihydroquinoxalin-2(1H)-ones as Novel Tubulin Inhibitors” (ACS Med Chem Lett, 2020)
